Publication PMC3270116 (Analytical Biochemistry, 2011)
“Also recorded” adds a separate entry of the source. Blank lines part the entries; values can stand above or below the molecule they belong to.

What was measured:
[1] = biological target: T1, serine racemase (SR) in PC-12 cells (Rattus norvegicus, UniProt Q76EQ0); assay: CE-LIF measurement of intra-cellular D-Ser production in PC-12 cells; assay type: cell-based; settings: for intra-cellular D-Ser production: 36 h, PC-12, n = 3
T1 sequence (Q76EQ0 1-333): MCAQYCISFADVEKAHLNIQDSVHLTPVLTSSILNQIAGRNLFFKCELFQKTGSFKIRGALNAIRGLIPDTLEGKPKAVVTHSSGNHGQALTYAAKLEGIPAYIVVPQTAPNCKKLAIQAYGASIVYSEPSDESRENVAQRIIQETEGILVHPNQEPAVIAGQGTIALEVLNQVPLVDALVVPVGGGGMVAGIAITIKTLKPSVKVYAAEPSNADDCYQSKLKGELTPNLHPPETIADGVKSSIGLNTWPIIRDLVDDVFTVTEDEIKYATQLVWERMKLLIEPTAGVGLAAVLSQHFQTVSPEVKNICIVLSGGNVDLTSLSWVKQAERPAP
How it was run: (§1)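 PC-12 cells were kept in RPMI-1640 with 10% horse serum and 5% FBS, and 1321N1 cells in DMEM with 10% FBS. […] Pellets were spiked with D-Arg internal standard, ACN-extracted, dried and FITC-labelled. CE-LIF used 0.5 mM HP-β-CD in 80 mM borate, pH 9.3.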

primary microglia = settings: LPS 100 ng/ml; cited from earlier work
[2] = system: SR protein (monomer and dimer) in PC-12 cells; assay: Western blot of SR protein expression in PC-12 cells; assay type: cell-based, rat; settings: 36-h treatment; for expression of the SR dimer relative to control: normalized to β-actin, n=2
How it was run: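 Lysates were BCA-assayed, and 20 μg protein per lane was run on reducing 4–12% SDS-PAGE and moved to PVDF. Blots were blocked in 5% milk, probed with a […] SR antibody, then an HRP secondary, and detected by ECL. Bands were quantified by densitometry, normalised to β-actin, n=2.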

[3] = biological target: T2, serine racemase (SR) in C6 cells (Rattus norvegicus, UniProt Q76EQ0); assay: CE-LIF measurement of intra-cellular D-Ser production in C6 cells; assay type: cell-based; settings: for intra-cellular D-Ser production: 36 h, C6, n = 3
T2 sequence (Q76EQ0 1-333): T1 sequence (Q76EQ0 1-333)
How it was run: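 C6 cells in DMEM with L-Gln, 10% FBS and 1% penicillin/streptomycin were grown at 37 °C in 5% CO2 to >70% confluence. They were then incubated for 36 h in medium with substrate amino acid (0–20 mM) or inhibitor amino acid (0–8 mM), in triplicate. ACN extracts with D-Arg internal standard were FITC-labelled, then run by CE-LIF in 0.5 mM HP-β-CD/80 mM borate, pH 9.3. D-Ser was quantified by area ratio to FITC-D-Arg.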

[4] = biological target: purified recombinant human SR; settings: cited from earlier work
[5] = system: SR purified from mouse brain; settings: cited from earlier work
[6] = biological target: T3, serine racemase (SR) in HepG2 cells (Homo sapiens, UniProt Q9GZT4); assay: CE-LIF measurement of intra-cellular D-Ser production in HepG2 cells; assay type: cell-based; settings: for intra-cellular D-Ser production: 36 h, HepG2, n = 3
T3 sequence (Q9GZT4 1-340): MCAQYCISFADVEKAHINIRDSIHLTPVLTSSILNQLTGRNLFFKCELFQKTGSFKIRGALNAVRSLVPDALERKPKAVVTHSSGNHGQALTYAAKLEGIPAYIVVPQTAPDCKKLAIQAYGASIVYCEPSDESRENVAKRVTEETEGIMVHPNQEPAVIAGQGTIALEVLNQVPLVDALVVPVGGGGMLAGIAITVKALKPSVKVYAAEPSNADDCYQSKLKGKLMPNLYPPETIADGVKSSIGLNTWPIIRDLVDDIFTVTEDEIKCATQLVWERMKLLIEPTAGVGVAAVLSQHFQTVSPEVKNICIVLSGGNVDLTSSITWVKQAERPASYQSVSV
How it was run: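 Medium for HepG2 was EMEM with 1% L-Gln, 10% FBS, 1% sodium pyruvate and 1% penicillin/streptomycin. Cells at >70% confluence (37 °C, 5% CO2) were exposed for 36 h to medium with substrate amino acid (0–20 mM) or inhibitor amino acid (0–8 mM), in triplicate. Cell extracts in ACN with D-Arg internal standard were FITC-derivatized. CE-LIF used 0.5 mM HP-β-CD in 80 mM borate, pH 9.3, with D-Ser quantified against FITC-D-Arg.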

[7] = biological target: T4, serine racemase (SR) in 1321N1 cells (Homo sapiens, UniProt Q9GZT4); assay: CE-LIF measurement of intra-cellular D-Ser production in 1321N1 cells; assay type: cell-based; settings: for intra-cellular D-Ser production: 36 h, 1321N1, n = 3
T4 sequence (Q9GZT4 1-340): T3 sequence (Q9GZT4 1-340)
How it was run: as §1

Molecule: lipopolysaccharide [LPS]
- increase in intra-cellular D-Ser concentration ([1]; PC-12, LPS 10 ng/ml in incubation media): 2.5 fold
- increase in intra-cellular D-Ser concentration ([1]; PC-12, LPS 100 ng/ml in incubation media): 3.5 fold
- D-Ser levels in the incubation media (primary microglia): increased
- expression of the dimeric form of SR (primary microglia): increased
- expression of the SR dimer relative to control ([2]; PC-12, LPS 10 ng/ml): 1.2 fold
- expression of the SR dimer relative to control ([2]; PC-12, LPS 100 ng/ml): 1.6 fold

- reduction in intra-cellular D-Ser concentrations ([3]; C6, Gly 0.25 to 8.0 mM added to incubation buffer): 97%
- intra-cellular D-Ser production ([3]; Gly 0.25 mM in media): 3.74 ± 0.12
- intra-cellular D-Ser production ([3]; Gly 0.50 mM in media): 3.49 ± 0.17
- intra-cellular D-Ser production ([3]; Gly 1.0 mM in media): 3.15 ± 0.13
- intra-cellular D-Ser production ([3]; Gly 2.0 mM in media): 1.69 ± 0.14
- intra-cellular D-Ser production ([3]; Gly 4.0 mM in media): 0.51 ± 0.11
- intra-cellular D-Ser production ([3]; Gly 6.0 mM in media): 0.41 ± 0.07
- intra-cellular D-Ser production ([3]; Gly 8.0 mM in media): 0.11 ± 0.07
- intra-cellular D-Ser production ([1]; Gly 0.25 mM in media): 15.91 ± 1.72
- intra-cellular D-Ser production ([1]; Gly 0.50 mM in media): 13.86 ± 2.02
- intra-cellular D-Ser production ([1]; Gly 1.0 mM in media): 11.59 ± 2.43
- intra-cellular D-Ser production ([1]; Gly 2.0 mM in media): 8.30 ± 0.51
- intra-cellular D-Ser production ([1]; Gly 4.0 mM in media): 7.82 ± 0.49
- intra-cellular D-Ser production ([1]; Gly 6.0 mM in media): 4.64 ± 1.36
- intra-cellular D-Ser production ([1]; Gly 8.0 mM in media): 2.72 ± 0.44
- decrease in intra-cellular D-Ser ([1]; PC-12, 6 mM Gly): 77%
- IC50 ([1]; read-out: IC50 for the Gly inhibition of SR, PC-12, 36 h, n = 3): 1.24 ± 0.39 mM
- intra-cellular D-Ser production ([6]; Gly 0.25 mM in media): 14.96 ± 0.91
- intra-cellular D-Ser production ([6]; Gly 0.50 mM in media): 13.85 ± 0.22
- intra-cellular D-Ser production ([6]; Gly 1.0 mM in media): 10.88 ± 0.17
- intra-cellular D-Ser production ([6]; Gly 2.0 mM in media): 10.77 ± 0.14
- intra-cellular D-Ser production ([6]; Gly 4.0 mM in media): 10.31 ± 0.32
- intra-cellular D-Ser production ([6]; Gly 6.0 mM in media): 8.60 ± 0.12
- intra-cellular D-Ser production ([6]; Gly 8.0 mM in media): 7.78 ± 0.27
- reduction in intra-cellular D-Ser concentrations ([7]; 1321N1, Gly 0.25 to 8.0 mM added to incubation buffer): 35%
- intra-cellular D-Ser production ([7]; Gly 0.25 mM in media): 9.05 ± 2.48
- intra-cellular D-Ser production ([7]; Gly 0.50 mM in media): 8.34 ± 2.16
- intra-cellular D-Ser production ([7]; Gly 1.0 mM in media): 7.38 ± 2.01
- intra-cellular D-Ser production ([7]; Gly 2.0 mM in media): 6.69 ± 1.80
- intra-cellular D-Ser production ([7]; Gly 4.0 mM in media): 6.53 ± 1.98
- intra-cellular D-Ser production ([7]; Gly 6.0 mM in media): 6.32 ± 1.83
- intra-cellular D-Ser production ([7]; Gly 8.0 mM in media): 6.29 ± 1.04
- IC50 ([7]; read-out: IC50 for the Gly inhibition of SR, 1321N1, 36 h, n = 3): 0.68 ± 0.15 mM
Molecule: NCC(=O)O [Gly, glycine]
- Ki [4]: 0.37 mM
- reduction in the D-Ser production ([5]; 2 mM Gly in incubation media): 80%
- Ki ([5]; competitive inhibitor): 0.15 mM
- SR dimer or SR monomer expression relative to control ([2]; PC-12, Gly 6 mM): neither of these treatments produced a significant change; also recorded: without causing a significant change

- EC50 [3]: 9.37 ± 0.17 mM
- increase in intra-cellular D-Ser levels ([3]; C6, L-Ser 2.0 to 20.0 mM added to incubation buffer): 533%
- intra-cellular D-Ser production ([3]; L-Ser 2 mM in media): 2.91 ± 0.17
- intra-cellular D-Ser production ([3]; L-Ser 4 mM in media): 3.05 ± 0.08
- intra-cellular D-Ser production ([3]; L-Ser 6 mM in media): 3.60 ± 0.14
- intra-cellular D-Ser production ([3]; L-Ser 8 mM in media): 7.17 ± 0.27
- intra-cellular D-Ser production ([3]; L-Ser 10 mM in media): 10.63 ± 0.45
- intra-cellular D-Ser production ([3]; L-Ser 15 mM in media): 15.64 ± 0.10
- intra-cellular D-Ser production ([3]; L-Ser 20 mM in media): 16.07 ± 0.16
- EC50 [1]: 5.41 ± 0.76 mM
- intra-cellular D-Ser production ([1]; L-Ser 2 mM in media): 16.48 ± 1.72
- intra-cellular D-Ser production ([1]; L-Ser 4 mM in media): 21.97 ± 2.48
- intra-cellular D-Ser production ([1]; L-Ser 6 mM in media): 29.51 ± 4.93
- intra-cellular D-Ser production ([1]; L-Ser 8 mM in media): 31.46 ± 0.07
- intra-cellular D-Ser production ([1]; L-Ser 10 mM in media): 36.49 ± 1.64
- intra-cellular D-Ser production ([1]; L-Ser 15 mM in media): 38.01 ± 0.50
- intra-cellular D-Ser production ([1]; L-Ser 20 mM in media): 39.13 ± 0.36
- EC50 [6]: 7.87 ± 2.09 mM
- increase in intra-cellular D-Ser levels ([6]; HepG2, L-Ser 2.0 to 20.0 mM added to incubation buffer): 50%
- intra-cellular D-Ser production ([6]; L-Ser 2 mM in media): 15.48 ± 0.26
- intra-cellular D-Ser production ([6]; L-Ser 4 mM in media): 16.21 ± 0.21
- intra-cellular D-Ser production ([6]; L-Ser 6 mM in media): 17.53 ± 1.70
- intra-cellular D-Ser production ([6]; L-Ser 8 mM in media): 18.50 ± 1.48
- intra-cellular D-Ser production ([6]; L-Ser 10 mM in media): 20.10 ± 0.50
- intra-cellular D-Ser production ([6]; L-Ser 15 mM in media): 21.81 ± 0.35
- intra-cellular D-Ser production ([6]; L-Ser 20 mM in media): 26.28 ± 0.25
- EC50 [7]: 9.16 ± 0.27 mM
- intra-cellular D-Ser production ([7]; L-Ser 2 mM in media): 8.13 ± 0.14
- intra-cellular D-Ser production ([7]; L-Ser 4 mM in media): 9.26 ± 1.00
- intra-cellular D-Ser production ([7]; L-Ser 6 mM in media): 9.46 ± 0.87
- intra-cellular D-Ser production ([7]; L-Ser 8 mM in media): 9.54 ± 0.82
- intra-cellular D-Ser production ([7]; L-Ser 10 mM in media): 19.57 ± 0.77
- intra-cellular D-Ser production ([7]; L-Ser 15 mM in media): 21.94 ± 0.18
- intra-cellular D-Ser production ([7]; L-Ser 20 mM in media): 22.31 ± 1.27
Molecule: N[C@@H](CO)C(=O)O [L-Ser, L-serine]
- Km ([4]; read-out: Km for L-Ser): 4 mM
- Km ([5]; read-out: Km for L-Ser): 18 mM
- SR dimer or SR monomer expression relative to control ([2]; PC-12, L-Ser 10 mM): neither of these treatments produced a significant change; also recorded: without causing a significant change
